Data: PubChem BioAssay
The source made the active and inactive calls.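 Rule for the calls, unless noted: active = viability at or under a set limit in both replicates, limit being median viability minus 3 SD (cut at about 48% in these data, passing the limit was not always enough); inconclusive = at or under the limit in just one replicate; inactive = at or above the limit in both replicates.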

Experiments:
[1] = reducers of endogenous Her2 protein level, primary screen, SKBR3 breast tumor cells, AlphaScreen, ATP viability (AID 461;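 active = Her2 level under about 52% in both replicate screens, with viability over 70% of control, limit read from the data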;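 for Her2 level: lower value means less Her2 protein in the cells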;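 for viability: percent of carrier control wells set as 100% viability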); conditions: 18-24 h, measured here: SKBR3 viability, ATP luminescence, at 10 µM
[2] = biological target: Receptor tyrosine-protein kinase erbB-2 (Homo sapiens) (UniProt P04626); test: as above; conditions: 18-24 h, at 10 µM, stronger effect = lower value
Chain of Receptor tyrosine-protein kinase erbB-2 (Homo sapiens) (P04626 whole entry, looked up): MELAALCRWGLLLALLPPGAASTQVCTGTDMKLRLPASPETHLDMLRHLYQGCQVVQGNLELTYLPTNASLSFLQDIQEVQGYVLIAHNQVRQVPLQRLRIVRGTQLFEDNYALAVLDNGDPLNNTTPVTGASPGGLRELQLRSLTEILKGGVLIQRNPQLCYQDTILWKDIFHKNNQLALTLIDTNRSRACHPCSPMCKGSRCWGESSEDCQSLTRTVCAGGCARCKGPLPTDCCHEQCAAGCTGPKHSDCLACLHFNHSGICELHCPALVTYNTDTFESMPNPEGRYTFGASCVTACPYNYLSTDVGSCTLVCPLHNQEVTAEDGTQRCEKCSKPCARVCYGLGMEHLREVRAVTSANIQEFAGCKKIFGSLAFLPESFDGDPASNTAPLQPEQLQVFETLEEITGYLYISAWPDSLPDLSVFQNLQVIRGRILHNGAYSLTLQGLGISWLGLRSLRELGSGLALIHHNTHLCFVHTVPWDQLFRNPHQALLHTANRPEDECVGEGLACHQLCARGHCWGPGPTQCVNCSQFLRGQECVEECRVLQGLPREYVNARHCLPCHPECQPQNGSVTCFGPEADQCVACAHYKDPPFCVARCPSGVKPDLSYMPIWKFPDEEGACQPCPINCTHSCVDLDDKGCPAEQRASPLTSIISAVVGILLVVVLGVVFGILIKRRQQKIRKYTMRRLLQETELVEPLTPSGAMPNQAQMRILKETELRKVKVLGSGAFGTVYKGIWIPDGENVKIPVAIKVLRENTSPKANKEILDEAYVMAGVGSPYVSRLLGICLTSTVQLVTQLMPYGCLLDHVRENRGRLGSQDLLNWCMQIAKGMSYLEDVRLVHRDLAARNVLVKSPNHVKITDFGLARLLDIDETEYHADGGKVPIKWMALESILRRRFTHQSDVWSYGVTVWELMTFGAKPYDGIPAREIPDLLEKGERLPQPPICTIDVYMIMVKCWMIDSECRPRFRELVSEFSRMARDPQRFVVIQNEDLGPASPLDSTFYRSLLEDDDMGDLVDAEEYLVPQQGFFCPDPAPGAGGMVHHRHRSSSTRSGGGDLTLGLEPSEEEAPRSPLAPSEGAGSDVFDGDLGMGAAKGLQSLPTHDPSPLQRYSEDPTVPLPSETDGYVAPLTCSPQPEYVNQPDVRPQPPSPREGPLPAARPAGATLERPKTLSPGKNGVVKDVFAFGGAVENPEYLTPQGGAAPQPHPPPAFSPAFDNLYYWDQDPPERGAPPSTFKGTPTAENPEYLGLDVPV

[3] = SK-BR-3 cell growth inhibitors, pilot screen, 24 h, human (AID 572;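 active = viability at or below 10% of carrier control in both of two separate runs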;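 note: compound exposure lasted between 18 and 24 h rather than exactly 24 h; 100% = carrier-treated control wells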); conditions: SK-BR-3 viability, CellTiter-Glo luminescence, at 10 µM, stronger effect = lower value
[4] = HUVEC growth inhibition – cell-based, human, primary screen (AID 575;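 active = viability at or below 30% in both replicate assays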;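 note: 100% = median of untreated cell wells with 0.1% DMSO on each plate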); conditions: HUVEC proliferation, CellTiter-Glo luminescence, 72 h; at 10 µM; stronger effect = lower value
Method in brief: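 Test system: primary human umbilical vein endothelial cells. Quantity: 1250 cells/well. Compound: single 10 µM dose, 0.1% DMSO, from 5x medium stock. Timing: 72 h treatment at 37 °C. Detection: ATP-based CellTiter-Glo luminescent read. Benchmarks: vehicle and MePR control wells. Format: 384-well plates coated with collagen.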

[5] = growth inhibitors of H69AR lung tumor, primary screen, human, duplicate replicates (AID 580); conditions: H69AR lung tumor cells viability, ATP luminescence, 72 h; at 10 µM; stronger effect = lower value;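 note: 100% = mean luminescence of untreated wells and 0% = no signal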
[6] = reversal of MRP1-mediated doxorubicin resistance, pilot screen, H69AR cells, doxorubicin co-treatment (AID 601;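 active = viability loss from added drug above about 55%, and viability with drug at most 40%, in both replicates, limit read from the data, passing the limit was not always enough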); conditions: CellTiter-Glo, 72 h, at 10 µM; for differential viability (reversal): stronger effect = higher value
[7] = 384-well plate pilot, post-Golgi transport modulator project, inhibition of yeast transport mutant growth (AID 636; in the data active = inhibition above about 31%); conditions: absorbance 615 nm, about 18 h, stronger effect = higher value
[8] = growth suppression of yeast trafficking mutant, preliminary HTS, modulators of trafficking downstream of Golgi apparatus project, 1536-format plate, OD 615 nm (AID 637; in the data active = inhibition above about 30%); conditions: yeast transport mutant growth, absorbance 615 nm, 18 h; stronger effect = higher value
[9] = H69AR cells + 2 uM doxorubicin, measured here: viability with 2 uM doxorubicin, stronger effect = lower value
[10] = H69AR cells, compound alone cytotoxicity

Row | SMILES | viability [1] [%] | Her2 level [2] | viability [3] | viability [4] | viability [5] | differential viability (reversal) ([6]; H69AR cells + 2 uM doxorubicin) | viability [6, 9] [%] | viability [6, 10] [%] | inhibition [7] | inhibition [8]
1 | CCN1CCN(c2nc3c(C)cccn3c(=O)c2/C=C(\C#N)S(=O)(=O)c2ccccc2)CC1 | 93 | 76.5% (inactive) | 93% (inactive) | 89.6% (inactive) | 75.1% (inactive) | -7.74% (inactive) | 82.8 | 75.1 | -2.76% (inactive) | -0.18% (inactive)
2 | CC(C)C1Cc2c(C#N)c(N)sc(=S)c2CO1 (stereo not given) | 85 | 108% (inactive) | 85% (inactive) | 64.2% (inactive) | 93.9% (inactive) | -2.34% (inactive) | 96.2 | 93.9 | -4.03% (inactive) | -2.13% (inactive)
3 | CC(=O)NS(=O)(=O)c1ccc(NC(=O)c2ccccc2F)cc1 | 72 | 95% (inactive) | 72% (inactive) | 87.3% (inactive) | 99.4% (inactive) | 3.83% (inactive) | 95.5 | 99.4 | 0% (inactive) | 2.33% (inactive)
4 | COc1ccc(OC)c(C2C3=C(CCCC3=O)Nc3c2c(=O)n(C)c(=O)n3C)c1 (stereo not given) | 106 | 108% (inactive) | 106% (inactive) | 103% (inactive) | 102% (inactive) | -5.08% (inactive) | 107 | 102 | -2.24% (inactive) | -0.33% (inactive)
5 | COCCNC(=O)CN(C)S(=O)(=O)c1ccc2c(c1)OCCO2 | 107 | 102% (inactive) | 107% (inactive) | 104% (inactive) | 100% (inactive) | 12% (inactive) | 88.2 | 100 | -4.8% (inactive) | -2.26% (inactive)
6 | O=C(CSc1ncc(-c2ccc(F)cc2)[nH]1)N1CCCCC1 | 91 | 124% (inactive) | 91% (inactive) | 92.6% (inactive) | 91.3% (inactive) | 2.38% (inactive) | 89 | 91.3 | -2.95% (inactive) | 0% (inactive)
7 | O=C(CSCc1cnn(-c2ccccc2)c1-n1cccc1)NCC1CCCO1 (stereo not given) | 97.5 | 85% (inactive) | 97.5% (inactive) | 94.1% (inactive) | 93.7% (inactive) | -10.7% (inactive) | 104 | 93.7 | -4.59% (inactive) | -2.7% (inactive)
8 | CCN(c1cccc(C)c1)S(=O)(=O)c1ccc2[nH]c(=O)c(=O)[nH]c2c1 | 108 | 75% (inactive) | 108% (inactive) | 88.7% (inactive) | 92.1% (inactive) | 1.35% (inactive) | 90.8 | 92.1 | -2.24% (inactive) | 0.91% (inactive)
9 | CCOC(=O)N1CCC(NC(=O)c2ccc3c(c2)N(C)CCS3)CC1 | 87 | 92.5% (inactive) | 87% (inactive) | 109% (inactive) | 92.2% (inactive) | 8.3% (inactive) | 83.9 | 92.2 | -4.21% (inactive) | 4.92% (inactive)
10 | Oc1ccc2cccnc2c1 | 94.5 | 108% (inactive) | 94.5% (inactive) | 107% (inactive) | 106% (inactive) | 5.68% (inactive) | 100 | 106 | -4.8% (inactive) | -8.41% (inactive)
11 | Fc1cc(F)c(F)c(SCCc2ccncc2)c1F | 97 | 81.5% (inactive) | 97% (inactive) | 93.8% (inactive) | 85.3% (inactive) | 5% (inactive) | 80.3 | 85.3 | 0.67% (inactive) | 1.45% (inactive)
12 | CCOC(=O)c1sc(C)c2c(=O)n(CC)nnc12 | 94 | 111% (inactive) | 94% (inactive) | 98.3% (inactive) | 103% (inactive) | 1.48% (inactive) | 102 | 103 | -4% (inactive) | -9.52% (inactive)
13 | COc1ccccc1S(=O)(=O)n1cc(Cc2ccccc2)c(N)n1 | 96.5 | 86% (inactive) | 96.5% (inactive) | 96.4% (inactive) | 104% (inactive) | 5.54% (inactive) | 98.5 | 104 | -2.37% (inactive) | -6.51% (inactive)
14 | CC1(C)COCN1S(=O)(=O)c1ccc(C(=O)Nc2nnc(-c3ccc(Cl)s3)o2)cc1 | 70.5 | 97% (inactive) | 70.5% (inactive) | 4.41% (active) | 15% (active) | -18.8% (inactive) | 33.8 | 15 | -5.21% (inactive) | -1.43% (inactive)
15 | N#Cc1c2n(c(=S)n(-c3ccccn3)c1=O)CCCCC2 | 81.5 | 91.5% (inactive) | 81.5% (inactive) | 97.8% (inactive) | 86% (inactive) | -5.17% (inactive) | 91.1 | 86 | 2.99% (inactive) | -10.7% (inactive)
16 | CSCCC(NC(=O)c1occc1C)C(=O)O (stereo not given) | 93.5 | 94.5% (inactive) | 93.5% (inactive) | 103% (inactive) | 103% (inactive) | 12.8% (inactive) | 89.8 | 103 | -2.63% (inactive) | 2.83% (inactive)

Row | SMILES | viability [1] [%] | Her2 level [2] | viability [3] | viability [4] | viability [5] | differential viability (reversal) ([6]; H69AR cells + 2 uM doxorubicin) | viability [6, 9] [%] | viability [6, 10] [%] | inhibition [7] | inhibition [8]
17 | CCOC(=O)C(NC(=O)OC(C)C)(Nc1nccs1)C(F)(F)F (stereo not given) | 89.5 | 96.5% (inactive) | 89.5% (inactive) | 103% (inactive) | 110% (inactive) | 12% (inactive) | 97.6 | 110 | -4.29% (inactive) | 4.44% (inactive)
18 | Cc1ccc2cc(C#N)c(NCCCNC(=O)C3CCCO3)nc2c1 (stereo not given) | 106 | 73% (inactive) | 106% (inactive) | 104% (inactive) | 99% (inactive) | 12.6% (inactive) | 86.4 | 99 | -6.71% (inactive) | 6.19% (inactive)
19 | O=C(CSc1nnc(CNC(=O)c2cccs2)o1)NC1CCCC1 | 102 | 100% (inactive) | 102% (inactive) | 102% (inactive) | 82.4% (inactive) | -0.76% (inactive) | 83.2 | 82.4 | -0.26% (inactive) | -1.17% (inactive)
20 | COC(=O)c1cccc(Oc2nc3c(c(=O)n(C)c(=O)n3C)n2C(C)C)c1 | 80.5 | 84% (inactive) | 80.5% (inactive) | 79.6% (inactive) | 79.6% (inactive) | -20.9% (inactive) | 101 | 79.6 | -2.93% (inactive) | 2% (inactive)
21 | COC(=O)c1ccccc1NC(=O)CSc1nnnn1C1CCCCC1 | 120 | 112% (inactive) | 120% (inactive) | 81.2% (inactive) | 85.9% (inactive) | 0.925% (inactive) | 85 | 85.9 | -5.6% (inactive) | -2.26% (inactive)
22 | COc1ccc(N(C(=O)c2ccco2)C(C(=O)NC2CCCC2)c2ccc(N(C)C)cc2)cc1OC (stereo not given) | 100 | 123% (inactive) | 100% (inactive) | 91.2% (inactive) | 90% (inactive) | -14.6% (inactive) | 105 | 90 | -1.3% (inactive) | -8.5% (inactive)
23 | Cc1cc2c(s1)c1cnn(CC(=O)NCCc3ccccc3)c(=O)c1n2C | 120 | 98.5% (inactive) | 120% (inactive) | 118% (inactive) | 87.1% (inactive) | 5.06% (inactive) | 82 | 87.1 | -5.81% (inactive) | -3.5% (inactive)
24 | Cc1c(CCC#N)c(N2CCN(C3CCCCC3)CC2)n2c(nc3ccccc32)c1C#N | 88 | 83.5% (inactive) | 88% (inactive) | 74.7% (inactive) | 32.5% (active) | 10.4% (inactive) | 22.1 | 32.5 | -5.48% (inactive) | -0.16% (inactive)
25 | COc1ccc(OC)c(S(=O)(=O)N2c3ccccc3CC2C)c1 (stereo not given) | 82.5 | 109% (inactive) | 82.5% (inactive) | 77.6% (inactive) | 89.4% (inactive) | -11.7% (inactive) | 101 | 89.4 | -4.86% (inactive) | -3.93% (inactive)
26 | O=C(CSc1nnc(-c2cccs2)o1)N1CCOCC1 | 107 | 92.5% (inactive) | 107% (inactive) | 99.4% (inactive) | 96.6% (inactive) | -4.63% (inactive) | 101 | 96.6 | -3.6% (inactive) | -1.45% (inactive)
27 | Nc1nc(CN2CCN(Cc3ccc4c(c3)OCO4)CC2)nc(Nc2ccccc2)n1 | 102 | 92.5% (inactive) | 102% (inactive) | 114% (inactive) | 97.4% (inactive) | 13% (inactive) | 84.4 | 97.4 | -2.76% (inactive) | 5.48% (inactive)
28 | Cn1c(SCC(=O)N2CCN(c3cccc(Cl)c3)CC2)nnc1-c1ccncc1 | 84 | 76% (inactive) | 84% (inactive) | 49.4% (inactive) | 79.8% (inactive) | -18.5% (inactive) | 98.3 | 79.8 | 3.59% (inactive) | -1.33% (inactive)
29 | Cc1cnc(C(=O)OCC(=O)Nc2ccc(Oc3ccccc3)cc2)cn1 | 77 | 102% (inactive) | 77% (inactive) | 91.5% (inactive) | 91.9% (inactive) | 9.6% (inactive) | 82.3 | 91.9 | 5.51% (inactive) | -21.7% (inactive)
30 | Cc1cc(=O)n(C)c(=O)n1CCCCCN1CCCC1 | 96.5 | 80% (inactive) | 96.5% (inactive) | 100% (inactive) | 99.8% (inactive) | 14.7% (inactive) | 85.2 | 99.8 | -1.2% (inactive) | 0.48% (inactive)
31 | Cc1noc(COc2ccccc2OCC(O)CNC(C)(C)C)n1 (stereo not given) | 101 | 89% (inactive) | 101% (inactive) | 103% (inactive) | 97% (inactive) | 7.13% (inactive) | 89.9 | 97 | -5.21% (inactive) | -9.37% (inactive)
